ChEMBL document CHEMBL4152184, “NB 06: From a simple lysosomotropic aSMase inhibitor to tools for elucidating the role of lysosomes in signaling apoptosis and LPS-induced inflammation” (Eur J Med Chem, 2018)
Active and inactive are the calls of the source. The calls are words filed in the database; no cut-off is given here.

Columns and labels:
[1] = biological target: T1, Sphingomyelin phosphodiesterase (Homo sapiens) (UniProt P17405); assay: Inhibition of TNFalpha-stimulated acid sphingomyelinase in human PBMC lysates at 2 to 50 uM preincubated for 30 mins followed by TNFalpha stimulation measured after 4 hrs by YO-PRO-1/Hoechst 33342 staining based assay
T1 sequence (whole entry): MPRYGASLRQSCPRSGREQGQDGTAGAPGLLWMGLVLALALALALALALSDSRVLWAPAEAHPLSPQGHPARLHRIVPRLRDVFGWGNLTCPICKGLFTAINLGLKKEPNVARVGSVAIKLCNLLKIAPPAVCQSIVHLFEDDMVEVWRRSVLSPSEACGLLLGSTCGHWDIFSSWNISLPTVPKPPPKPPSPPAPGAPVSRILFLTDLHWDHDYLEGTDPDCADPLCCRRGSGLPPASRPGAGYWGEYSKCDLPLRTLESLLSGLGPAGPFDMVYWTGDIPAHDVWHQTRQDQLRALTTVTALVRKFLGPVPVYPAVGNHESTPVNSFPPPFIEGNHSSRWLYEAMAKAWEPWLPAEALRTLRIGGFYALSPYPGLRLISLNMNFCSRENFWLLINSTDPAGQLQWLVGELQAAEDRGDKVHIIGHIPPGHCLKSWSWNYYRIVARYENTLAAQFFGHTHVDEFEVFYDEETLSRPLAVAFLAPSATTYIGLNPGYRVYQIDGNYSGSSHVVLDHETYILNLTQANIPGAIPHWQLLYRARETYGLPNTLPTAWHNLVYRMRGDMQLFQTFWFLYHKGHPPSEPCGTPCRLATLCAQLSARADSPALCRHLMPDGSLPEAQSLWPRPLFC

MONO-MAC-6 [2] = assay: Downregulation of CCL4 mRNA expression level in human MONO-MAC-6 cells at 5 uM incubated for 30 mins measured after 6 hrs by oligonucleotide array hybridization assay relative to control; assay type: functional
Procedure, shortened: (§1)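 Total RNA was isolated, transcribed and labeled with DY-647 dye, then co-hybridized with DY-548-labeled cDNA from untreated cells on an inflammation oligonucleotide chip (780 gene probes). Differential expression >1.5 was taken as significant.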

MONO-MAC-6 [3] = assay: Upregulation of CCL4 mRNA expression level in human MONO-MAC-6 cells at 5 uM incubated for 30 mins measured after 1 hr by oligonucleotide array hybridization assay relative to control; assay type: functional
MONO-MAC-6 [4] = assay: Downregulation of CXCL10 mRNA expression level in human MONO-MAC-6 cells at 5 uM incubated for 30 mins measured after 6 hrs by oligonucleotide array hybridization assay relative to control; assay type: functional; procedure, shortened: as §1
[5] = biological target: T2, Acid ceramidase (Homo sapiens) (UniProt Q13510); assay: Inhibition of C2-dihydroceramide-stimulated acid ceramidase in human PBMC assessed as reduction in C16-ceramide level at 10 uM preincubated for 30 mins followed by C2-dihydroceramide stimulation measured after 4 hrs by HPLC method; assay type: cell-based
T2 sequence (whole entry): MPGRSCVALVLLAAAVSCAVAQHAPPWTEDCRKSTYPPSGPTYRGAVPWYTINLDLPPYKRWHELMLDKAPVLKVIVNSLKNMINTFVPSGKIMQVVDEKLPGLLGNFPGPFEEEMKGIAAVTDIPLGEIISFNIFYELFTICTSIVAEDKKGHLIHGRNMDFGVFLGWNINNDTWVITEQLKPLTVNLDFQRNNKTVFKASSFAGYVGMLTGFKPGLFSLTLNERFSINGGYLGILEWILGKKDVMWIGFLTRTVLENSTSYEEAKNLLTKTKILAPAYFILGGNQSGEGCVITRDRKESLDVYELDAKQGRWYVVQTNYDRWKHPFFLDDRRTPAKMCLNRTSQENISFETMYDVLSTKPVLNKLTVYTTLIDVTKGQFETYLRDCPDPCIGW

[6] = biological target: T2, Acid ceramidase (Homo sapiens); assay: Inhibition of TNFalpha-stimulated acid ceramidase in human PBMC assessed as ratio of C16-ceramide/lipid phosphate level at 10 uM preincubated for 30 mins followed by TNFalpha stimulation measured after 4 hrs by HPLC method (reference value: 0.49); assay type: cell-based
Procedure, shortened: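 Human macrophages from primary culture were preincubated 30 min with 10 µM compound. They were then stimulated 4 h with mmLDL (54 µg/mL), TNFalpha (3 ng/mL) or exogenous C6-ceramide (10 µM), or left unstimulated. Individual ceramide species (C16 and C24:1) were quantified in the cell lipid extracts.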

MONO-MAC-6 [7] = assay: Downregulation of IL23A mRNA expression level in human MONO-MAC-6 cells at 5 uM incubated for 30 mins measured after 2 hrs by qRT-PCR method relative to control; assay type: functional
[8] = biological target: T1, Sphingomyelin phosphodiesterase (Homo sapiens); assay: Inhibition of mmLDL-stimulated acid sphingomyelinase in human PBMC lysates at 100 uM preincubated for 30 mins followed by mmLDL stimulation measured after 4 hrs by YO-PRO-1/Hoechst 33342 staining based assay
MONO-MAC-6 [9] = assay: Downregulation of IL-6 mRNA expression level in human MONO-MAC-6 cells at 5 uM incubated for 30 mins measured after 1 hr by qRT-PCR method relative to control; assay type: functional
[10] = biological target: T1, Sphingomyelin phosphodiesterase (Homo sapiens); assay: Inhibition of mmLDL-stimulated acid sphingomyelinase in human PBMC lysates up to 2 uM preincubated for 30 mins followed by mmLDL stimulation measured after 4 hrs by YO-PRO-1/Hoechst 33342 staining based assay
MONO-MAC-6 [11] = assay: Downregulation of CXCL2 mRNA expression level in human MONO-MAC-6 cells at 5 uM incubated for 30 mins measured after 1 hr by qRT-PCR method relative to control; assay type: functional
MONO-MAC-6 [12] = assay: Upregulation of PTX3 mRNA expression level in LPS-stimulated human MONO-MAC-6 cells at 5 uM preincubated for 30 mins followed by LPS stimulation measured after 2 hrs by oligonucleotide array hybridization assay (reference value: 1.56); assay type: functional
MONO-MAC-6 [13] = assay: Upregulation of CXCL3 mRNA expression level in LPS-stimulated human MONO-MAC-6 cells at 5 uM preincubated for 30 mins followed by LPS stimulation measured after 2 hrs by oligonucleotide array hybridization assay (reference value: 3.24); assay type: functional
MONO-MAC-6 [14] = assay: Upregulation of CXCL2 mRNA expression level in LPS-stimulated human MONO-MAC-6 cells at 5 uM preincubated for 30 mins followed by LPS stimulation measured after 1 hr by qRT-PCR method (reference value: 1.29); assay type: functional
MONO-MAC-6 [15] = assay: Downregulation of PTGS2 mRNA expression level in human MONO-MAC-6 cells at 5 uM incubated for 30 mins measured after 6 hrs by oligonucleotide array hybridization assay relative to control; assay type: functional; procedure, shortened: as §1
MONO-MAC-6 [16] = assay: Downregulation of CCL4 mRNA expression level in human MONO-MAC-6 cells at 5 uM incubated for 30 mins measured after 2 hrs by oligonucleotide array hybridization assay relative to control; assay type: functional; procedure, shortened: as §1
MONO-MAC-6 [17] = assay: Upregulation of CXCL2 mRNA expression level in LPS-stimulated human MONO-MAC-6 cells at 5 uM preincubated for 30 mins followed by LPS stimulation measured after 1 hr by oligonucleotide array hybridization assay (reference value: 1.42); assay type: functional
MONO-MAC-6 [18] = assay: Downregulation of ICAM1 mRNA expression level in human MONO-MAC-6 cells at 5 uM incubated for 30 mins measured after 6 hrs by oligonucleotide array hybridization assay relative to control; assay type: functional; procedure, shortened: as §1

COc1ccc(CCN(C)CCCn2c3ccccc3c3ccccc32)cc1
inhibition [1]: Active
fold change (FC) (MONO-MAC-6 [2]): 7.41
fold change (FC) (MONO-MAC-6 [3]): 1.22
fold change (FC) (MONO-MAC-6 [4]): 6.7
inhibition [5]: inactive
Ratio [6]: 0.16
fold change (FC) (MONO-MAC-6 [7]): 1.24
inhibition [8]: Active
fold change (FC) (MONO-MAC-6 [9]): 1.04
inhibition [10]: inactive
fold change (FC) (MONO-MAC-6 [11]): 1.01
fold change (FC) (MONO-MAC-6 [12]): 1.2
fold change (FC) (MONO-MAC-6 [13]): 2.34
fold change (FC) (MONO-MAC-6 [14]): 1.08
fold change (FC) (MONO-MAC-6 [15]): 2.23
fold change (FC) (MONO-MAC-6 [16]): 1.05
fold change (FC) (MONO-MAC-6 [17]): 1.14
fold change (FC) (MONO-MAC-6 [18]): 1.79
